Test results published in ChEMBL document CHEMBL1157043, “An eco-friendly synthesis and antimicrobial activities of dihydro-2H-benzo- and naphtho-1,3-oxazine derivatives” (Eur J Med Chem, 2010).
In brackets after ≈: the same amount, converted by molar mass.

Experiments:
[1] = tested on: Candida albicans; experiment: Antimicrobial activity against Candida albicans after 24 hrs; type: functional
Procedure, shortened: (§1)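 Broth microdilution per NCCLS guidelines in MOPS-buffered RPMI 1640. Starting inoculum was 1-5 × 10^3 cfu/mL, and plates were incubated at 35 °C. MIC was read spectrophotometrically at 492 nm after 24–48 h for yeasts and 72–96 h for mycelial fungi.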

[2] = tested on: Cryptococcus neoformans; experiment: Antimicrobial activity against Cryptococcus neoformans after 24 hrs; type: functional; procedure, shortened: as §1
[3] = tested on: Sporothrix schenckii; experiment: Antimicrobial activity against Sporothrix schenckii after 24 hrs; type: functional; procedure, shortened: as §1
[4] = tested on: Trichophyton mentagrophytes; experiment: Antimicrobial activity against Trichophyton mentagrophytes after 24 hrs; type: functional
[5] = tested on: Aspergillus fumigatus; experiment: Antimicrobial activity against Aspergillus fumigatus after 24 hrs; type: functional
[6] = tested on: Candida parapsilosis; experiment: Antimicrobial activity against Candida parapsilosis ATCC 22019 after 24 hrs; type: functional; conditions: Lodderomyces parapsilosis, ATCC 22019, 24 h; procedure, shortened: as §1
[7] = tested on: Klebsiella pneumoniae; experiment: Antimicrobial activity against Klebsiella pneumoniae after 24 hrs; type: functional
Procedure, shortened: (§2)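 NCCLS microdilution in Mueller Hinton broth. Strains were grown 24 h on nutrient agar at 37 °C, suspended at about 1.0–2.0 × 10^7 cells/mL (McFarland-matched) in saline with 0.05% Tween 20, then diluted 100 µL into 10 mL medium. Compounds were taken from a 1 mg/mL DMSO stock as twofold dilutions, top final 50 µg/mL. Incubation was 35 °C in a moist, dark chamber, and MIC was read spectrophotometrically at 24 h.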

[8] = tested on: Escherichia coli; experiment: Antimicrobial activity against Escherichia coli after 24 hrs; type: functional; procedure, shortened: as §2
[9] = tested on: Pseudomonas aeruginosa; experiment: Antimicrobial activity against Pseudomonas aeruginosa after 24 hrs; type: functional; procedure, shortened: as §2
[10] = tested on: Staphylococcus aureus; experiment: Antimicrobial activity against Staphylococcus aureus after 24 hrs; type: functional; procedure, shortened: as §2
[11] = tested on: L929; experiment: Cytotoxicity against mouse L929 cells at 6.25 ug/ml after 24 hrs by MTT assay; type: cell-based; conditions: l929, 24 h
Procedure, shortened: (§3)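 L929 mouse fibroblasts were grown in RPMI 1640 with 10% FBS at 37 °C under 5% CO2 and seeded at 1.0 × 10^5 cells/mL. At 80% confluence the medium was switched to serum-free RPMI, and cells were exposed 24 h to 0.09–25 µg/mL in twofold steps. After PBS washes, cells got 0.5 mg/mL MTT for 4 h at 37 °C, then DMSO for 30 min at room temperature. Viability was calculated as (A570−A630) relative to untreated cells.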

[12] = tested on: L929; experiment: Cytotoxicity against mouse L929 cells assessed as change in morphology at 6.25 ug/ml after 24 hrs […]; type: cell-based; conditions: l929, 24 h
Procedure, shortened: (§4)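 L929 fibroblasts (serum-free RPMI, 37 °C, 5% CO2) were exposed to compound for 24 h, then fixed and stained with Giemsa for 30 min at 37 °C. Excess stain was washed off with PBS, plates were air-dried, and cell morphology was examined under a phase contrast microscope against untreated controls.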

[13] = Cytotoxicity against mouse L929 cells assessed as viability at 12.5 to 25 ug/ml after 24 hrs by MTT assay; type: cell-based; conditions: read-out: Activity; procedure, shortened: as §3
[14] = tested on: L929; experiment: Cytotoxicity against mouse L929 cells assessed as change in cellular morphology at 12.5 to 25 ug/ml after 24 hrs […]; type: cell-based; conditions: l929, 24 h; procedure, shortened: as §4
[15] = tested on: Aspergillus fumigatus; experiment: Antimicrobial activity against Aspergillus fumigatus after 72 to 96 hrs
[16] = tested on: Trichophyton mentagrophytes; experiment: Antimicrobial activity against Trichophyton mentagrophytes after 72 to 96 hrs

Row | SMILES | MIC [1] [µg/mL] | MIC [2] [µg/mL] | MIC [3] [µg/mL] | MIC [4] [µg/mL] | MIC [5] [µg/mL] | MIC [6] [µg/mL] | MIC [7] [µg/mL] | MIC [8] [µg/mL] | MIC [9] [µg/mL] | MIC [10] [µg/mL] | Activity [11] | Activity [12] | viability at 24 h [13] [%] | Activity [14] | MIC [15] [µg/mL] | MIC [16] [µg/mL]
1 | Cc1ccc2c(c1)CN(c1ccc(Cl)cc1)CO2 | 50 (≈ 193 µM) | 25 (≈ 96.3 µM) | 12.5 (≈ 48.1 µM) | 12.5 (≈ 48.1 µM) | 25 (≈ 96.3 µM) | 50 (≈ 193 µM) | 25 (≈ 96.3 µM) | > 50 | 50 (≈ 193 µM) | 25 (≈ 96.3 µM) |  |  |  |  |  | 
2 | Clc1ccc2c(c1)CN(CCN1COc3ccc(Cl)cc3C1)CO2 | 12.5 (≈ 34.2 µM) | 12.5 (≈ 34.2 µM) | 6.25 (≈ 17.1 µM) |  |  | 25 (≈ 68.4 µM) | > 50 | > 50 | > 50 | 12.5 (≈ 34.2 µM) | Non-toxic | Non-toxic | > 90 | Toxic | 50 (≈ 137 µM) | 3.12 (≈ 8.54 µM)
3 | Cc1ccc2c(c1)CN(c1ccc(F)cc1)CO2 | > 50 | 50 (≈ 206 µM) | 25 (≈ 103 µM) | 25 (≈ 103 µM) | > 50 | > 50 | 50 (≈ 206 µM) | 50 (≈ 206 µM) | 50 (≈ 206 µM) | 50 (≈ 206 µM) |  |  |  |  |  | 
4 | Clc1ccccc1N1COc2c(Cl)ccc(Cl)c2C1 | > 50 | 50 (≈ 159 µM) | 12.5 (≈ 39.7 µM) |  |  | 50 (≈ 159 µM) | 6.25 (≈ 19.9 µM) | > 50 | 50 (≈ 159 µM) | 12.5 (≈ 39.7 µM) | Non-toxic | Non-toxic | > 90 | Toxic | 50 (≈ 159 µM) | 12.5 (≈ 39.7 µM)
5 | Clc1cc(Cl)c2c(c1)CN(CCN1COc3c(Cl)cc(Cl)cc3C1)CO2 | 50 (≈ 115 µM) | 25 (≈ 57.6 µM) | > 50 |  |  | 50 (≈ 115 µM) | 1.56 (≈ 3.59 µM) | > 50 | > 50 | 0.39 (≈ 0.898 µM) | Non-toxic | Non-toxic | > 90 | Toxic | 50 (≈ 115 µM) | 25 (≈ 57.6 µM)
6 | Clc1ccc(N2COc3ccc4ccccc4c3C2)cc1 | > 50 | 50 (≈ 169 µM) | 50 (≈ 169 µM) |  |  | > 50 | 50 (≈ 169 µM) | > 50 | 50 (≈ 169 µM) | > 50 |  |  |  |  | > 50 | 25 (≈ 84.5 µM)
7 | Clc1ccc2c(c1)CN(c1ccccc1Cl)CO2 | 12.5 (≈ 44.6 µM) | 12.5 (≈ 44.6 µM) | 6.25 (≈ 22.3 µM) |  |  | 25 (≈ 89.2 µM) | > 50 | > 50 | > 50 | 6.25 (≈ 22.3 µM) | Non-toxic | Non-toxic | > 90 | Toxic | 25 (≈ 89.2 µM) | 3.12 (≈ 11.1 µM)
